Measurements published in ChEMBL document CHEMBL1765023, “Acetyl analogs of combretastatin A-4: synthesis and biological studies” (Bioorg Med Chem, 2011).
≈ marks a conversion by molar mass, not a printed value. Values belong to the compound of their own block, whether it stands above or below them.

Legend:
B16 = experiment: Cytotoxicity against mouse B16 cells by MTT assay; type: functional, cell-based
L1210 = experiment: Cytotoxicity against mouse L1210 cells by MTT assay; type: functional, cell-based
[1] = Ratio of EC50 for microtubule depolymerization in […] cells to IC50 for human MDA-MB-435 cells
[2] = Solubility of the compound in water by multiscreen solubility; type: physicochemical
Outline: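 Aqueous solubility was measured with a modified Multiscreen Solubility filter-plate protocol. The assay ceiling is 500 µM, and two independent experiments were run.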

[3] = Induction of microtubule depolymerization in […] cells for 18 hrs by indirect immunofluorescence microscopic analysis; type: cell-based
Outline: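 Uses A-10 cells, a non-transformed line that arrests in interphase under microtubule-targeting agents. Cells were treated for 18 h and interphase microtubules were visualized by indirect immunofluorescence microscopy, with vehicle-treated controls. Depolymerization was screened at concentrations below 30 µM. For EC50, a range of concentrations was tested, and EC50 is the concentration causing 50% loss of cellular microtubules by microscopy.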

Mus musculus [4] = experiment: Toxicity in DBA2 mouse assessed as change in platelet count at 75 mg/kg, ip QD administered on alternate days for 17 days measured on day 23 relative to control; type: organism-based; set-up: dose 75 mg/kg, route intraperitoneal; conditions: in vivo, 408 h
Outline: (§1)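 Healthy female DBA2 mice, 5–7 weeks old, five per group, received 75 mg/kg ip on days 1, 5, 9, 13 and 17. Vehicle was PET (PEG400/ethanol/Tween 80, 6:3:1), 5% glucose and DMSO, with final ethanol 15% and DMSO 10%. Controls received 100 µL vehicle. Body weight was measured every other day. At sacrifice on day 23, blood counts (hematocrit, WBC, granulocytes, platelets) and liver, kidney and spleen appearance and weight were assessed.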

Mus musculus [5] = experiment: Toxicity in DBA2 mouse assessed as change in color, weight and size in spleen at 75 mg/kg, ip QD administered on alternate days for 17 days measured on day 23 relative to control; type: organism-based; set-up: dose 75 mg/kg, route intraperitoneal; conditions: in vivo, 408 h; outline: as §1
Mus musculus [6] = experiment: Toxicity in DBA2 mouse assessed as change in white blood count at 75 mg/kg, ip QD administered on alternate days for 17 days measured on day 23 relative to control; type: organism-based; set-up: dose 75 mg/kg, route intraperitoneal; conditions: in vivo, 408 h; outline: as §1
Mus musculus [7] = experiment: Toxicity in DBA2 mouse assessed as change in body weight at 75 mg/kg, ip QD administered on alternate days for 17 days measured on day 23 relative to control; type: organism-based; set-up: dose 75 mg/kg, route intraperitoneal; conditions: in vivo, 408 h; outline: as §1
Mus musculus [8] = experiment: Toxicity in DBA2 mouse assessed as change in color, weight and size in kidney at 75 mg/kg, ip QD administered on alternate days for 17 days measured on day 23 relative to control; type: organism-based; set-up: dose 75 mg/kg, route intraperitoneal; conditions: in vivo, 408 h; outline: as §1
Mus musculus [9] = experiment: Toxicity in DBA2 mouse assessed as change in granulocyte count at 75 mg/kg, ip QD administered on alternate days for 17 days measured on day 23 relative to control; type: organism-based; set-up: dose 75 mg/kg, route intraperitoneal; conditions: in vivo, 408 h; outline: as §1
Mus musculus [10] = experiment: Toxicity in DBA2 mouse assessed as change in color, weight and size in liver at 75 mg/kg, ip QD administered on alternate days for 17 days measured on day 23 relative to control; type: organism-based; set-up: dose 75 mg/kg, route intraperitoneal; conditions: in vivo, 408 h; outline: as §1
Mus musculus [11] = experiment: Toxicity in DBA2 mouse assessed as change in hematocrit at 75 mg/kg, ip QD administered on alternate days for 17 days measured on day 23 relative to control; type: organism-based; set-up: dose 75 mg/kg, route intraperitoneal; conditions: in vivo, 408 h; outline: as §1

SMILES: COc1cc(/C(=C\c2cccc([N+](=O)[O-])c2)C(C)=O)cc(OC)c1OC
IC50 (B16): 3.8 µM
IC50 (L1210): 3.3 µM

SMILES: COc1cc(OC)c(/C=C(/C(C)=O)c2cc(OC)c(OC)c(OC)c2)c(OC)c1
IC50 (B16): > 100 µM
IC50 (L1210): 3.7 µM

SMILES: COc1cc(/C(=C\c2ccc(Cl)c(Cl)c2)C(C)=O)cc(OC)c1OC
IC50 (B16): 6.4 µM
IC50 (L1210): 4 µM

SMILES: COc1ccc(/C=C(/C(C)=O)c2cc(OC)c(OC)c(OC)c2)cc1O[Si](C)(C)C(C)(C)C
IC50 (B16): 5.1 µM
IC50 (L1210): 0.18 µM

SMILES: COc1cc(/C(=C\c2cccc(Br)c2)C(C)=O)cc(OC)c1OC
IC50 (B16): 39 µM
IC50 (L1210): 35 µM

SMILES: COc1ccc(/C=C(/C(C)=O)c2cc(OC)c(OC)c(OC)c2)cc1[N+](=O)[O-]
IC50 (B16): 3.8 µM
IC50 (L1210): 3.1 µM

SMILES: COc1cccc(/C=C(/C(C)=O)c2cc(OC)c(OC)c(OC)c2)c1
IC50 (B16): 31 µM
IC50 (L1210): 39 µM

SMILES: COc1cc(/C(=C\c2ccc(Br)cc2)C(C)=O)cc(OC)c1OC
IC50 (B16): 19 µM
IC50 (L1210): 4 µM

SMILES: COc1cc(/C(=C\c2ccc(F)cc2)C(C)=O)cc(OC)c1OC
IC50 (B16): 65 µM
IC50 (L1210): 43 µM

solubility [2]: 319 µM (≈ 109 µg/mL)
EC50 [3]: 18.6 µM
SMILES: COc1ccc(/C=C(/C(C)=O)c2cc(OC)c(OC)c(OC)c2)cc1
IC50 (B16): 7.3 µM
Ratio [1]: 53
IC50 (L1210): 0.38 µM

SMILES: COc1cc(/C=C(/C(C)=O)c2cc(OC)c(OC)c(OC)c2)cc(OC)c1OC
IC50 (B16): 23 µM
IC50 (L1210): 7.2 µM

SMILES: COc1cc(/C(=C\c2ccc(C#N)cc2)C(C)=O)cc(OC)c1OC
IC50 (B16): 29 µM
IC50 (L1210): 8 µM

SMILES: COc1ccc(/C=C(/C(C)=O)c2cc(OC)c(OC)c(OC)c2)cc1OC
IC50 (B16): 42 µM
IC50 (L1210): 37 µM

SMILES: COc1cc(/C(=C\c2ccc([N+](=O)[O-])cc2)C(C)=O)cc(OC)c1OC
IC50 (B16): 18 µM
IC50 (L1210): 18 µM

SMILES: COc1cc(/C(=C\c2ccccc2)C(C)=O)cc(OC)c1OC
IC50 (B16): 25 µM
IC50 (L1210): 5.4 µM

solubility [2]: 443 µM (≈ 145 µg/mL)
EC50 [3]: 5.6 µM
SMILES: COc1cc(/C(=C\c2ccc(C)cc2)C(C)=O)cc(OC)c1OC
IC50 (B16): 2.9 µM
Activity (Mus musculus [4]): Non-toxic
Activity (Mus musculus [5]): Non-toxic
Activity (Mus musculus [6]): Non-toxic
Activity (Mus musculus [7]): Non-toxic
Ratio [1]: 59
Activity (Mus musculus [8]): Non-toxic
Activity (Mus musculus [9]): Non-toxic
IC50 (L1210): 0.36 µM
Activity (Mus musculus [10]): Non-toxic
Activity (Mus musculus [11]): Non-toxic

SMILES: COc1ccccc1/C=C(/C(C)=O)c1cc(OC)c(OC)c(OC)c1
IC50 (B16): 41 µM
IC50 (L1210): 40 µM

SMILES: COc1ccc(OC)c(/C=C(/C(C)=O)c2cc(OC)c(OC)c(OC)c2)c1
IC50 (B16): 4 µM
IC50 (L1210): 3.7 µM

SMILES: COc1cc(/C(=C\c2ccc(Cl)cc2)C(C)=O)cc(OC)c1OC
IC50 (B16): 7.4 µM
IC50 (L1210): 5 µM
